Where two headings read alike, the source gives them in different places.

The test system of one data set is 209 bp_CYC1pro. Put plainly: Biolayer interferometry of BenM WT on negative control cyc1 promoter element. To be noted: BLI, 1.6–100 nM WT BenM. The class given is binding. The method in brief: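 His-tagged protein purified on a HisTrap column with stepwise imidazole elution (Tris–HCl, NaCl, glycerol, DTT, pH 7.9), then optionally polished by Superdex 200 gel filtration (50 mM Tris–HCl, 150 mM NaCl, pH 8.0). Biotinylated 209 bp promoter duplex was annealed at 94°C for 2 min, then RT for 3 h. Kinetics were kept only when fit R² > 0.95; Req/Rmax fractional saturation versus protein concentration gave the Hill coefficient.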

For data set [1], the system named is 209bp_CYC1p_BenO_T1::yEGFP reporter. The class given is cell-based, Saccharomyces cerevisiae. The method in brief: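 S. cerevisiae CEN.PK carrying a chromosomal yeGFP reporter and plasmid-borne BenM variants, grown overnight in SC-Leu at 30°C. Cultures were subcultured 1:100 into medium ± CCM for 22–23 h, then flow cytometry (488 nm) gave MFI from 10 000 gated single cells. Controls were run in biological triplicate. Fold induction is inducer-medium MFI divided by control-medium MFI. Populations were compared by two-tailed Mann–Whitney test.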

The test system is the same in data set [2]. The class given is cell-based, Saccharomyces cerevisiae. To be noted: P < 0.05.
The target of a further data set is T1, BenM WT (Acinetobacter sp. ADP1, UniProt O68014 1-304).
T1 sequence: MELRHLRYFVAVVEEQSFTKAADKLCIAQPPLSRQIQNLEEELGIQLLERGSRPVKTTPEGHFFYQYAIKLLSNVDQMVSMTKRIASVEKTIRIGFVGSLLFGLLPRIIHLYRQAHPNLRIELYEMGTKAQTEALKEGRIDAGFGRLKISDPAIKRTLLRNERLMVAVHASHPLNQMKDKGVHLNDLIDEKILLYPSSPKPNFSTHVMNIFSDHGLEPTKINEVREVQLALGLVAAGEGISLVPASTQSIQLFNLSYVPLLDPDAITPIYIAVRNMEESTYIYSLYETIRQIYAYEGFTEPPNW
Put plainly: BLI. For orientation: BLI is a label-free optical method that tracks binding on a fibre tip over time.

B1: BenM WT: Acinetobacter sp. ADP1 CCM-binding LysR-type transcriptional activator BenM, wild type (protein, UniProt O68014 1-304, looked up)
HTH-type transcriptional …: T1 sequence
Usually fold induction stands for the signal under treatment as a multiple of the control signal. Regarding B1, in the data set on 209 bp_CYC1pro, the “binding to negative control cyc1 promoter element” value is recorded as “no binding was observed”. Also, the values for the fold-induction in data set [1] (0.035 mM CCM) and in data set [1] (0.070 mM CCM) were 0.90 ± 0.05 and 1.02 ± 0.14, respectively. The molecule further gave a fold induction in data set [1] (1.4 mM CCM vs control medium) of 2.8 fold. Moreover, the “lowest CCM concentration with significant induction (lower detection limit)” value in data set [1] (P < 0.05 vs control medium) is on record as 0.56 mM. In data set [1] (within the operational range of WT BenM), the “fold induction by CCM” value was found to be 5 fold. Further, the “lowest adipic acid concentration with significant induction” value in data set [2] came to 14 mM.

B2: 209bp_CYC1pro (dsDNA)
DNA 1: ATTAGGACCTTTGCAGCATAAATTACTATACTTCTATAGACACACAAACACAAATACACACACTAAATTAATA
DNA 2: TATTAATTTAGTGTGTGTATTTGTGTTTGTGTGTCTATAGAAGTATAGTAATTTATGCTGCAAAGGTCCTAAT
B2: in the data set with BenM WT, the binding result is given as “no binding”.

Source of the values: publication PMC6943132 (Nucleic Acids Research, 2019).
